In brackets after ≈: the same amount, converted by molar mass. Activity calls are given as the source filed them. The calls are words filed in the database; no cut-off is given here.
How the values were obtained:
Format in all cases: functional
Candida albicans [1] = assay: Antifungal activity against Candida albicans SC5314 after 48 hrs by broth microdilution method; settings: SC5314, 48 h
Method in brief: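 C. albicans SC5314 grown overnight, then set at (2−5) × 10^3 cells/mL in RPMI 1640. Compounds added at final 2 to 128 μg/mL, 35 °C for 48 h, following CLSI M27A3. OD600 read on a plate reader. MIC taken as the concentration giving 80% growth reduction.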

Candida albicans [2] = assay: Fungicidal activity against Candida albicans SC5314 at 16 ug/ml up to 12 hrs by YPD-based colony counting method
Method in brief: (§1)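 Overnight SC5314 cells washed and resuspended at 1 × 10^6 cells/mL in MOPS-buffered RPMI 1640. Compound added at final 8, 16 and 32 μg/mL, shaken at 30 °C. Aliquots taken at 0, 0.5, 1, 2, 3, 4, 5, 6, 7, 8 and 12 h, washed, diluted and plated on YPD agar for viable colony counts. Means ± SD.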

Candida albicans [3] = assay: Fungicidal activity against Candida albicans SC5314 at 32 ug/ml up to 2 hrs by YPD-based colony counting method; method in brief: as §1
Candida albicans [4] = assay: Induction of disruption of plasma membrane integrity in Candida albicans assessed as decrease in fluorescence intensity after 3 hrs by DPH-staining based spectrofluorophotometric analysis
Method in brief: (§2)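 Cells at 1 × 10^6/mL in YPD treated 3 h (0, 4, 8, 16, 32 μg/mL; amphotericin B 8 μg/mL as positive control). Fixed in 0.37% formaldehyde 30 min, washed in PBS, freeze-thawed in liquid nitrogen. Stained with 1 μM DPH 45 min at 30 °C, washed. Fluorescence read at ex 350/em 450 nm and expressed as relative fluorescence. Means ± SD.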

Candida albicans [5] = assay: Induction of disruption of plasma membrane integrity in Candida albicans assessed as increase in fluorescence intensity after 3 hrs by propidium iodide-staining based FACS analysis
Method in brief: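 Log-phase C. albicans harvested and suspended in RPMI 1640, then treated 3 h at 30 °C (amphotericin B 8 μg/mL as positive control). Stained with 5 μM propidium iodide for 30 min at room temperature. Cell fluorescence measured by flow cytometry.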

Candida albicans [6] = assay: Induction of disruption of plasma membrane integrity in Candida albicans assessed as decrease in fluorescence intensity at 8 ug/ml after 3 hrs by DPH-staining based spectrofluorophotometric analysis; method in brief: as §2

Row | Compound | MIC80 (Candida albicans [1]) | also measured
1 | O=C1C=C(c2ccccc2)C(=O)C2=C1c1ccccc1CO2 | > 128 µg/mL | –
2 | COC1(OC)C2C(=O)C=C(c3ccccc3)C1(O)Oc1ccc(O)cc12 (stereo not drawn) | > 128 µg/mL | –
3 | COc1c(O)c(-c2ccccc2)cc(O)c1-c1ccccc1 | > 128 µg/mL | –
4 | COC12Oc3ccc(O)cc3C1(O)C(=O)C=C(c1ccccc1)C2=O (stereo not drawn) | > 128 µg/mL | –
5 | COc1c(O)c(-c2ccccc2)cc(O)c1-c1ccc(O)cc1 | 16 µg/mL (≈ 51.9 µM) | –
6 | COC1=C(c2ccccc2O)C(=O)C=C(c2ccccc2)C1=O | 8 µg/mL (≈ 26.1 µM) | Activity (Candida albicans [2]): 99.8%; Activity (Candida albicans [3]): Active; Activity (Candida albicans [4]): Dose-dependent effect; Activity (Candida albicans [5]): Dose-dependent effect
7 | COC1=C(c2ccccc2)C(=O)C2=C(C1=O)c1ccccc1CO2 [BETULINAN B] | > 128 µg/mL | –
8 | COc1c(O)c(-c2ccccc2)cc(O)c1-c1cc(O)ccc1O | 64 µg/mL (≈ 197 µM) | –
9 | COC1=C(c2ccc(O)cc2)C(=O)C=C(c2ccccc2)C1=O | 8 µg/mL (≈ 26.1 µM) | –
10 | COC1=C(c2cc(O)ccc2O)C(=O)C=C(c2ccccc2)C1=O | 64 µg/mL (≈ 199 µM) | –
11 | Oc1cc(-c2ccccc2)c(O)c2c1-c1ccccc1CO2 | > 128 µg/mL | –
12 | COC1=C(c2ccccc2)C(=O)c2oc3ccccc3c2C1=O | > 128 µg/mL | –
13 | C[C@@H]1[C@H](O)[C@@H](C)/C=C/C=C/C=C/C=C/C=C/C=C/C=C/[C@H](O[C@@H]2O[C@H](C)[C@@H](O)[C@H](N)[C@@H]2O)C[C@@H]2O[C@](O)(C[C@@H](O)C[C@@H](O)[C@H](O)CC[C@@H](O)C[C@@H](O)CC(=O)O[C@H]1C)C[C@H](O)[C@H]2C(=O)O | – | Activity (Candida albicans [6]): Active
14 | COC1=C(c2ccccc2)C(=O)C=C(c2ccccc2)C1=O [BETULINAN C] | > 128 µg/mL | –

From ChEMBL document CHEMBL3871273, “p-Terphenyl Derivatives from the Endolichenic Fungus Floricola striata” (2016)
